Shown are actives, neighbours in structure and some others; about 1.6% of the full set was active somewhere.
PKA-R1A act – activators of PKA-R1A complex. activation, % at 11.4 µM. AID 504707. PKA-R1A dissociation, Cy5-IP20 fluorescence polarization; scaled: DMSO 0%, 113 µM cGMP 100%. actives 0.083% (n = 340,000);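 active = percent activation above the mean of all tested compounds plus 3 SD, cut at about 19% in these data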;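 note: higher means more PKAc released from R1A so a rise in polarization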
TPT1 inhibitor – inhibitors of Candida albicans tRNA 2'-phosphotransferase TPT1; recombinant caTPT1, FP RNA substrate dephosphorylation; inhibition, % at 5 µM; actives 0.81% (n = 300,000); AID 1962;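 active = inhibition above the mean of all tested compounds plus 3 SD, set per screening campaign, cut at about 24% in these data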;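 note: plate controls were DMSO alone for no effect and ferristatin control at 100 nM for full effect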
CSN deneddyl inh – inhibitors of human CSN-mediated cullin deneddylation; Q92905; Purified CSN, SCF-Nedd8-OG deneddylation, fluorescence polarization; inhibition, % at 12.5 µM; actives 0.38% (n = 360,000);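 active = pattern-corrected inhibition above about 35%, with an unprinted fluorescence ratio check between 0.5 and 1.5, limit read from the data, passing the limit was not always enough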;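 note: 0% = enzyme with substrate and 100% = substrate without enzyme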
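Assay system: purified human Csn5 enzyme expressed in HEK293T cells; Input: 0.24 nM Csn5 enzyme, final concentration; Reagent: 10 nM SCFSkp2-Nedd8OG; Compound dosing: 12.5 µM single point; Times: reaction 90 min, room temperature; Technique: fluorescence polarization readout.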
PKA-R2B activ – activates the human PKA-R2B holoenzyme complex. activation, % at 11.4 µM. actives 0.079% (n = 340,000). PKA-R2B holoenzyme dissociation, Cy5-IP20 fluorescence polarization; R2B truncated from residue 108, S112A mutant; 0% DMSO only, 100% 113 µM cGMP. P22694+P31323;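 active = activation above a cutoff set at the mean over all compounds plus 3 SD, cut at about 18% in these data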;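 note: higher means more holoenzyme dissociation and a rise in polarization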
Rpn11 inh – blocks the human proteasome subunit Rpn11; O00487; human 26S proteasome, Ub4-pepOG fluorescence polarization; 20S core pre-blocked with epoxomicin; calls only at 20 µM; actives 0.59% (n = 360,000); AID 588493;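 active = inhibition at 20 µM, scaled to each plate's controls, above about 33%, limit read from the data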
Target sequence (O00487 whole entry, looked up): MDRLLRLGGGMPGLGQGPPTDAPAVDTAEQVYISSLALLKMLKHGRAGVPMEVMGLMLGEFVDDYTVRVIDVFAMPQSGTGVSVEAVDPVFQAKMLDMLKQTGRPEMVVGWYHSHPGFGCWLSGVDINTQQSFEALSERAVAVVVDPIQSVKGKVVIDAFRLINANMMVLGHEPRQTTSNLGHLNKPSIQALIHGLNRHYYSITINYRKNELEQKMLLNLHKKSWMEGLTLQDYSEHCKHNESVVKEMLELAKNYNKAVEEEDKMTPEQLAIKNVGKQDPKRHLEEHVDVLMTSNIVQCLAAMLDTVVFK
HNF4A DNA FP – change in binding of human HNF4 alpha to DNA; activity change, % at 10 µM; P41235; AID 1224865; HNF4a-FITC DNA binding, fluorescence polarization, 1 h; actives 0.3% (n = 360,000); in the data active = activity change above about 30%, passing the limit was not always enough
TPT1 inh confirm – TPT1 (C. albicans) inhibition, confirmation; shares compounds with TPT1 inhibitor; actives 74% (n = 2,400); recombinant caTPT1, fluorescence polarization, RNase T1 coupled; inhibition, % at 5 µM;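 active = inhibition above the primary screen limit, the mean inhibition of all tested compounds plus 3 SD, cut at about 25% in these data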
RNase T1 counter – RNase T1 inhibition in TPT1 counter-screen | shares compounds with TPT1 inhibitor | RNase T1 cleavage, fluorescence polarization, 1536-well | inhibition, % at 5 µM | actives 83% (n = 2,400) | AID 2153;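 active = inhibition above the solvent-only control well mean plus 3 SD, limit set per screening run, cut at about 23% in these data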;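 note: plate controls were DMSO wells with enzyme for no effect and wells without RNase T1 for full effect; inhibitors block cleavage so intact labeled substrate keeps polarization high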
R2B FP artifact – counter-screen for PKA-R2B activators: fluorescence polarization artifacts | shares compounds with PKA-R2B activ | FP artifact counterscreen | AID 504796 | actives 6% (n = 270) | activation, % at 11.4 µM; in the data active = activation above about 20%;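 note: Cy5 labelled IP20 peptide probe with compound but no PKA protein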
PKA-R2B confirm – PKA-R2B complex activation, confirmation. actives 9% (n = 270). AID 504797. activation, % at 11.4 µM. shares compounds with PKA-R2B activ. fluorescence polarization; in the data active = activation above about 19%
R1A FP artifact – fluorescence polarization artifact in PKA-R1A activator counter-screen; shares compounds with PKA-R1A act; Cy5-IP20 peptide alone, fluorescence polarization artifact counterscreen; activation, % at 11.4 µM; actives 7% (n = 280); AID 504799;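 active = mean activation over triplicate runs exceeds the adjusted cutoff derived for the parent primary screen, cut at about 19% in these data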;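 note: no PKA protein present so any polarization rise reflects compound interference; 0% = tracer peptide mix alone and 100% = mix with added PKA catalytic subunit; higher means stronger polarization artifact and likely false positive in parent screen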
PKA-R1A confirm – confirmation of PKA-R1A complex activators | activation, % at 11.4 µM | Cy5-IP20 fluorescence polarization, PKA-R1A holoenzyme dissociation | shares compounds with PKA-R1A act | actives 9% (n = 280);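 active = mean activation over replicate wells exceeds the adjusted hit threshold taken from the earlier primary screen, cut at about 20% in these data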;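 note: 0% = holoenzyme mix with DMSO only and 100% = cGMP-activated control wells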
Target sequence (P00514 whole entry, looked up): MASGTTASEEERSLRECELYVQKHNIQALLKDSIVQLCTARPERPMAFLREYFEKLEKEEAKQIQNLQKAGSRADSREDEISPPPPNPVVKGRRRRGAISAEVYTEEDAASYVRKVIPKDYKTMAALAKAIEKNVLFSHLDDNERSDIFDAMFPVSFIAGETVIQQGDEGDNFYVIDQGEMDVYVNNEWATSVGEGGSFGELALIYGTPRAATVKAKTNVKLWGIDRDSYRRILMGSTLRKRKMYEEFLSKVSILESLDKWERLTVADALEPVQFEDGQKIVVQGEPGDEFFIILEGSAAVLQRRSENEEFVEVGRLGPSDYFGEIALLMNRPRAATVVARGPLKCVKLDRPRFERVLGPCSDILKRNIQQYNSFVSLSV
Rpn11 confirm – Rpn11 inhibition confirmation, single concentration. shares compounds with Rpn11 inh. actives 29% (n = 1,900). purified human 26S proteasome, Ub4-pepOG fluorescence polarization; proteasome pretreated with epoxomicin. AID 602318. inhibition, % at 20 µM
MMP-2 counter – blocks human MMP-2, flagging nonselective RPN11 hits; shares compounds with Rpn11 inh; recombinant MMP-2, FRET peptide cleavage fluorescence; inhibition, % at 20 µM; actives 4% (n = 1,900);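 note: human MMP-2 activated beforehand with APMA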
Thrombin FP – blocks bovine thrombin, flagging nonselective RPN11 hits | actives 13% (n = 1,900) | bovine thrombin cleavage of Ub4-pepOG, fluorescence polarization | inhibition, % at 20 µM | shares compounds with Rpn11 inh;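 active = mean inhibition at least 40% at 20 µM, or signal 3 deviations below plate average, so some actives read negative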;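 note: plate controls were thrombin with DMSO for no effect and buffer wells lacking thrombin for full effect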
HNF4a DNA conf – change in binding of human HNF4 alpha to DNA, retest; shares compounds with HNF4A DNA FP; HNF4A-FITC DNA binding, fluorescence polarization, 1 h; activity change, % at 12.5 µM; actives 99% (n = 210); AID 1224897; call rule not given here
Active calls of the source: *; i = inactive; nt = no result shown; + = active, no number; ! = not confirmed by another sample. Cut-off read from the data, not from the text of the source, unless noted: active = inhibition above about 40%; inactive = the rest.

SMILES | PKA-R1A act | TPT1 inhibitor | CSN deneddyl inh | PKA-R2B activ | Rpn11 inh | HNF4A DNA FP | others
O=c1[nH]c(=O)n(CC2CCCO2)c(O)c1/C=C1\C=Nc2ccccc21 (stereo unspecified) | -7 | 37*! | 3 | 3 | +! | 3 | TPT1 inh confirm=16;RNase T1 counter=24*;Rpn11 confirm=19;MMP-2 counter=-15;Thrombin FP=12
CC(C)(O)/C=C/C(=O)[C@](C)(O)C1[C@H](O)C[C@@]2(C)C3CC=C4C(C[C@H](O)[C@@H](O)C4(C)C)[C@]3(C)C(=O)C[C@]12C (stereo partly specified) | -9 | nt | -4 | -11 | i | 5
CC(C)c1ccc(N2C(=O)CC(=O)NC2=O)cc1 | -4 | 20 | 7 | -7 | + | 10 | Rpn11 confirm=15;MMP-2 counter=3;Thrombin FP=4
CN(C(=O)Cc1ccc(Cl)c(Cl)c1)C(CN1CCCC1)c1cccc(OCC(=O)O)c1 (stereo unspecified) | 19* | -4 | 2 | -6 | i | 1 | R1A FP artifact=4;PKA-R1A confirm=-1
CCc1ccccc1NC(=O)CN1CCN(C(=O)COc2ccccc2C#N)CC1 | -1 | nt | -5 | -1 | i | -5
CN(C(=O)c1ccc(Cl)nc1)C1(c2ccccc2Cl)CCCCC1=O (stereo unspecified) | 0 | -6 | -3 | 21* | i | -2 | R2B FP artifact=5;PKA-R2B confirm=3
COc1ccc(C(C)=O)cc1CC(C(=O)c1ccc(F)cc1)N(C)C (stereo unspecified) | 4 | -1 | 0 | -8 | i | 2
CCOC(=O)c1c(/N=C/C2C(=O)NC(=S)NC2=O)sc(C)c1C | nt | 9 | nt | nt | nt | nt
O=c1[nH]c(CN2CC=C(c3ccccc3)CC2)nc2scc(-c3ccccc3)c12 | -2 | 54* | 6 | 0 | + | 21 | TPT1 inh confirm=32*;RNase T1 counter=45*;Rpn11 confirm=58*;MMP-2 counter=-20;Thrombin FP=16
COc1ccc2c3c([nH]c2c1)C(C)NCC3 (stereo unspecified) | 8 | 27* | 31 | 2 | + | 42* | TPT1 inh confirm=2;RNase T1 counter=6;Rpn11 confirm=58*;MMP-2 counter=-8;Thrombin FP=48*;HNF4a DNA conf=55*
Cc1ccc(N2C(=O)NC(=O)/C(=C/c3ccoc3)C2=O)cc1 | -3 | nt | 88* | 3 | + | -28 | Rpn11 confirm=144*;MMP-2 counter=32;Thrombin FP=23
CC1=CP(=O)(Oc2ccc([N+](=O)[O-])cc2)CC1 (stereo unspecified) | 19* | nt | -2 | -4 | i | -1 | R1A FP artifact=5;PKA-R1A confirm=3
N#C/C(=C\c1ccc(O)cc1)C(=O)O | -3 | nt | -4 | -9 | i | -1
COc1ccc(NP2(=O)OCC(C)(N)CO2)cc1 (stereo unspecified) | 20* | nt | 0 | 6 | i | 0 | R1A FP artifact=-1;PKA-R1A confirm=-1
O=C(Cn1cc(C(=O)c2ccccc2F)c2ccccc21)NC1CC1 | -2 | 1 | -5 | 11 | i | 2
COc1ccc(N=Nc2c(O)[nH]c(=S)[nH]c2=O)cc1 | -5 | 60* | 58* | 9 | nt | 80* | TPT1 inh confirm=55*;RNase T1 counter=70*;HNF4a DNA conf=118*
CCOCCCNC(=O)C1c2cc(OC)c(OC)cc2C(=O)N2CCCCC12 (stereo unspecified) | 3 | 2 | 1 | 1 | i | -4
CC12CCC3C(CC=C4CC(O)CCC43C)C1C/C(=C\c1cccc(F)c1)C2=O (stereo unspecified) | -1 | -1 | -16 | -12 | i | 1
CCc1ccccc1N1C(=O)CC(=O)NC1=O | -4 | 6 | 4 | 6 | + | 6 | Rpn11 confirm=-8;MMP-2 counter=-37;Thrombin FP=4
Cc1ccc(N=Cc2c(O)n(-c3ccc(C)cc3)c(=O)[nH]c2=O)cc1 | 7 | 2 | -3 | 0 | i | 1
O=C(COc1ccccc1Cl)N1CCCC(N2CCN(c3ccc(F)cc3)CC2)C1 (stereo unspecified) | 19* | -3 | 2 | -9 | i | -3 | R1A FP artifact=0;PKA-R1A confirm=2
CCC(CO)(C(=O)OC1C[N+]2(C)CCC1CC2)c1ccccc1 (stereo unspecified) | -4 | 2 | 116 | 20* | i | 4 | R2B FP artifact=3;PKA-R2B confirm=1
C=C1[C@H]2CC[C@H]3[C@]4(C)C[C@H](O[C@@H]5OC(CO)[C@@H](OSOOO)[C@H](OS(=O)(=O)O)[C@H]5OC(=O)CC(C)C)C[C@@H](C(=O)O)[C@H]4CC[C@]3(C2)[C@H]1O (stereo partly specified) | 19* | nt | 5 | 4 | i | 2 | R1A FP artifact=2;PKA-R1A confirm=0
COC(=O)C1=Nc2ccccc2/C1=C\c1c(O)n(-c2cc(OC)ccc2OC)c(=O)[nH]c1=O | 5 | 20 | -9 | 0 | i | 7
O=C1NC(=O)N(c2ccc(F)cc2)C(=O)/C1=C/c1ccsc1 | 4 | 16 | 10 | -5 | i | 1
CC1=NN(c2ccccc2)C(=O)C1/C=C1\C(=O)NC(=O)N(c2cc(C)cc(C)c2)C1=O (stereo unspecified) | 0 | 24 | -4 | 11 | i | 2
